Bioassay records from PubChem.
NPY-Y1 PAM-ag = human NPY-Y1 potentiation or agonism, primary screen. NPY-Y1 expressing cells, potentiator/agonist activation. activation, % at 3.6 µM. 0.37% of 220,000 active. AID 1304; in the data active = activation above about 33%, passing the limit was not always enough;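 also: cells stimulated with NPY at EC10 then isoproterenol at EC100; 0% = low agonist plus stimulus and 100% = saturating agonist plus stimulus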
Cl transport mod = modulators of human KCC2 chloride dependent transport. 2.2% of 190,000 active. KCC2 cells, thallium flux FluoZin-2 fluorescence. B-score of Tl+ flux slope (higher = more flux/activation; lower = inhibition) at 10 µM;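 active = thallium flux slope and its plate-corrected score both differing from the plate sample mean at a set confidence after two filtering rounds, in either direction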;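 also: slope of fluorescence scaled to starting intensity during 10 to 20 s after thallium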
NPY Y2 blocker = NPY-Y2 (human) receptor antagonism; 0.99% of 140,000 active; AID 793; inhibition, % at 2.7 µM; NPY-Y2 expressing cells, antagonist mode; in the data active = inhibition above about 17%;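 also: 0% = vehicle with agonist challenge and 100% = reference antagonist with challenge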
NPY2 pot ag = potentiates or activates human NPY-Y2 receptor. cells expressing NPY-Y2, potentiator/agonist read-out. activation, % at 3.6 µM. 0.45% of 220,000 active; in the data active = activation above about 27%;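 also: cells stimulated with NPY near EC25 plus isoproterenol at EC100; 0% = vehicle plus submaximal agonist and 100% = vehicle plus saturating agonist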
NPY Y1 blocker = blocks the human neuropeptide Y Y1 receptor. HEK293-CNG Y1 cells, membrane potential fluorescence; NPY at EC95, then isoproterenol. inhibition, % at 3.6 µM. 1% of 200,000 active;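 active = inhibition above the campaign mean inhibition of all tested compounds plus 3 SD, cut at about 20% in these data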;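 also: 0% = DMSO wells given NPY plus isoproterenol and 100% = isoproterenol alone without NPY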
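Benchmarks – high control isoproterenol alone, low control NPY with isoproterenol · Material – HEK293 Y1/CNG channel cell line · Times – dye 3 h, compound 60 min room temperature, stimulation 45 min · Probe or stimulus – NPY (25 nM), isoproterenol (1 µM), Ro 20-1724 (25 µM) · Evaluation – % inhibition of NPY effect · Signal – fluorescence, membrane potential probe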
Furin inhibitor = human furin inhibition. 0.061% of 220,000 active. purified furin, fluorogenic substrate cleavage. inhibition, % at 20 µM or 30 µM. AID 463115. P09958; in the data active = inhibition above about 25%
Target sequence (P09958 108-714 limits assumed): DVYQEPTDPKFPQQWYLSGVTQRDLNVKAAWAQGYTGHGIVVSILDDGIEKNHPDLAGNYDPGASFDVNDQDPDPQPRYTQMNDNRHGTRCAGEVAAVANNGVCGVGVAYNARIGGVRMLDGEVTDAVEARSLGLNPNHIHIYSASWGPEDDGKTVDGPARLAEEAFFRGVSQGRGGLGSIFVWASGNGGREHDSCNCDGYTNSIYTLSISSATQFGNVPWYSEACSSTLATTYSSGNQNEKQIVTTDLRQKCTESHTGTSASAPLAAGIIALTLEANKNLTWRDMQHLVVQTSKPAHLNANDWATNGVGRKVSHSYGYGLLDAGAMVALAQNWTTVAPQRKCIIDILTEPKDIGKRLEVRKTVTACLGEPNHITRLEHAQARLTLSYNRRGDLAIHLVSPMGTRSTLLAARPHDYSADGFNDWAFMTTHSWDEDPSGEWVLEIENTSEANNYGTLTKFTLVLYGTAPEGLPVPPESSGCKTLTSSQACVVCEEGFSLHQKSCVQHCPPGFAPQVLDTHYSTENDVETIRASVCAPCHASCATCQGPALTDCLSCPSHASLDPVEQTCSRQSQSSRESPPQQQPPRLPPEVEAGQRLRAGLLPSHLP
* marks the source's active call; other numbers are inactive results; i = inactive; . = not tested or not shown. This is a sample that favours compounds with a hit; in the whole collection about 3.7% have one here.

SMILES	NPY-Y1 PAM-ag	Cl transport mod	NPY Y2 blocker	NPY2 pot ag	NPY Y1 blocker	Furin inhibitor
Cc1ccc(-n2ncc3c(SCc4ccccc4)ncnc32)cc1	-6.7	22.3*	2.7	7.2	2.5	-18.1
O=C(Nc1nnc(-c2ccc(Cl)cc2)o1)c1cccc(N2C(=O)CCC2=O)c1	2.8	17.4*	2.2	6.9	6.7	-0.4
Cc1cccc2cc(C#N)c(SCCN3CCCCC3)nc12	-46.7	3.57*	11.9	-23.3	11.2	-23.2
Cc1ccc(-c2c3c([nH]c(=S)c2C#N)CCCC3)o1	7.6	24.4*	-1.0	2.6	-3.5	-2.0
O=C(CNC(=S)NC(=O)c1ccco1)c1ccccc1	-12.9	5.46*	2.7	-1.0	5.6	-6.4
CCN1CCN(C2=CC3=CC(=C(C#N)C#N)CCC3CC2)CC1 (configuration not stated)	-0.8	i	.	11.5	2.7	27.6*
CCC(C)(C)NC(=O)C(c1ccccc1F)N(Cc1ccco1)C(=O)Cn1nnc2ccccc21 (configuration not stated)	-135.5	-0.369	72.5*	-120.6	96.3*	-13.8
O=C1NC(=S)N/C1=C\c1ccc(Oc2ccc(C(F)(F)F)cc2[N+](=O)[O-])c(Cl)c1	3.6	0.731	.	-13.9	.	-17.1
O=C(CCCOc1ccccc1)Nc1ccc(Br)cc1	-20.6	1.54	5.0	-33.0	22.2*	-3.2
COCC(=O)N(C)C1(c2nnnn2CCOC(=O)Nc2cccc3ccccc23)CCCC1	3.0	0.0078	-0.1	8.0	-2.0	-20.7
CCCCC1(Cc2cccc([N+](=O)[O-])c2)C(=O)N(c2ccccc2)N(c2ccccc2)C1=O	20.9	.	8.4	7.5	4.5	-14.1
C/C(CCN1CCc2nc(-c3ccccc3)c(-c3ccccc3)cc2C1)=N\O[C@@H](C)c1cn([C@H](CO)Cc2ccccc2)nn1	-1.9	-0.73	1.5	6.7	-1.8	-19.6
Cc1cc(N=Nc2ccccc2)c(NCC(O)C(O)C(O)CO)cc1C (configuration not stated)	73.2*	-0.102	.	56.6*	-16.3	-6.9
Cc1c(NC(=O)CCc2ccccc2)cccc1[N+](=O)[O-]	-1.4	-0.233	.	5.8	-0.7	-15.7
Cc1ccc(Nc2c(-c3ccc(N(C)C)cc3)nc3ncccn23)cc1	48.9	0.796	.	12.0	.	-22.8
COc1ccc(/C=C\C(=O)c2c(O)ccc3c(C)cc(=O)oc23)cc1OC	22.8	-0.955	2.8	-13.9	4.7	-3.6
O=C(O)CCCNC(=O)Cc1ccccc1	-2.1	0.408	.	-11.3	.	-19.5
CC1CCCC2(C1)NC(=S)c1c(sc3c1CCCC3)N2 (configuration not stated)	-10.0	53.9*	0.1	2.5	-0.9	-4.7
C#Cc1ccc([C@@H]2C=C(C(=O)N3CCN(Cc4ccccc4)CC3)O[C@H](OCC)[C@H]2CCCO)cc1	-11.7	-3.78*	.	-7.0	0.1	-24.6
CCOC(=O)c1c(NC(=O)CSc2nnc(C)s2)sc2c1CCCCC2	-22.5	0.00723	19.5*	-16.5	39.2*	-14.8
O=C(Nc1ccccc1N1CCCCC1)c1ccccc1F	-11.9	.	5.5	2.2	8.6	-19.6
CC(=O)Cn1c(N2CCC(Cc3ccccc3)CC2)nc2c1c(=O)[nH]c(=O)n2C	0.9	-0.444	-1.3	12.6	-4.1	4.1
CN(C)c1ccc(N=Nc2ccccc2C(=O)OCC(=O)NCC2CCCCC2)cc1	59.2*	-0.313	-4.9	53.8*	-12.9	21.4
CC1=CC(C)(C)N(C(=O)CSc2nnc(N)s2)c2c(C)cc(C)cc21	69.6*	-0.371	2.1	24.3	7.4	-1.5
COc1ccc(C(=O)N/N=C/c2ccc3cccc(OCc4ccccc4)c3n2)cc1	-78.3	4.08*	12.7	-72.2	12.6	1.8
SMILES	NPY-Y1 PAM-ag	Cl transport mod	NPY Y2 blocker	NPY2 pot ag	NPY Y1 blocker	Furin inhibitor
Fc1ccc2nc(Nc3ccccc3)sc2c1	6.6	0.692	.	14.2	1.7	-26.1
O=C1C2CC=CCC2C(=O)N1c1ccc(NCCc2ccc(Cl)cc2)c([N+](=O)[O-])c1 (configuration not stated)	5.3	0.283	-4.5	16.9	2.0	-16.9
O=C(/C=C/c1ccccc1)OCc1cnc(Cl)s1	-31.2	.	.	-15.7	2.4	-4.7
CC(C)(C)C(=O)NC(=C(Cl)Cl)P(=O)(O)O	11.8	-3.8*	-0.6	4.7	4.0	9.2
O=[N+]([O-])c1ccc(Oc2cccc(F)c2)c2ccncc12	10.6	.	1.0	12.9	-2.1	-13.8
C=CCn1c(C)cc(C2=NNC(=NCc3ccccc3)SC2)c1C	-6.3	0.475	.	1.2	2.8	-15.6
Clc1ccc(CN2C3=NCCN3c3ccccc32)cc1Cl	-11.2	-0.158	17.7*	-2.7	39.5*	-18.2
Cc1ccc(OCC(=O)NNC(=O)C(=O)NC(C)(C)C)cc1	-5.4	13*	2.1	-3.2	12.4	-12.5
O=C(/C=C\c1ccccc1OC(=O)c1ccccc1F)c1cc2ccccc2o1	-18.4	-0.0227	5.2	-2.0	-0.3	-19.9
O=C(COc1ccc2ccccc2c1)Nc1ccc2c3c(cccc13)CC2	-3.5	-0.0311	20.9*	5.0	10.0	-19.5
c1ccc2c(c1)[nH]c1c3ccccc3sc21	32.5	0.952	.	21.7	.	-6.0
O=C(NC(=S)N1CCCc2ccccc21)c1ccc(Br)cc1	-9.6	71.8*	2.1	2.6	2.7	-14.0
Nc1c(C(=O)NCCN2CCOCC2)c2nc3ccccc3nc2n1-c1ccc2c(c1)OCO2	-15.7	-0.963	-1.5	20.8	-3.9	-3.0
CCCOc1ccccc1Cn1c(=O)oc2ccc(C)cc21	-42.5	-1.47	21.0*	-28.9	20.3*	-1.3
CCOC(=O)c1nn(-c2cccc(C)c2)c2nc(-c3ccccc3)c(C#N)c(=O)n12	-8.7	1.05	1.3	-7.8	-1.6	-15.4
Cc1ccc(NC(=O)C2CCN(S(=O)(=O)c3ccc(F)cc3)CC2)cc1	112.6*	.	2.1	104.6*	-2.2	-25.8
CCc1nnc(NC(=O)CSc2nc3ccc(OC)cc3[nH]2)s1	-9.2	-0.483	.	-11.5	6.2	-10.3
Cc1ccc(OCCNC(=O)C(=O)NCc2ccco2)cc1	-22.6	1.55	.	10.2	6.7	-23.8
CC1(C)Cc2cccc(OCC(O)CNCc3ccccn3)c2O1 (configuration not stated)	80.3*	.	4.6	65.7*	-5.7	-14.2
Cc1cccc(NC(=O)CCC(=O)OCC(=O)c2ccc(Oc3ccc([N+](=O)[O-])cc3)cc2)c1	52.9*	0.918	-1.0	47.5*	6.6	-25.0
CN1CCN(C2=CC3=CC(=C(C#N)C#N)CCC3CC2)CC1 (configuration not stated)	4.7	i	.	-0.5	-6.7	0.2
COc1ccc(C)cc1S(=O)(=O)N(C)CC(=O)Nc1ccccc1	-1.3	1.79	3.1	1.7	1.8	-14.1
O=C(O)c1cc(/C=C/c2ccc(N3CCOCC3)c([N+](=O)[O-])c2)nc2ccccc12	53.5*	0.0896	.	77.6*	.	-23.7
Cc1ccc(SCc2[nH]nc3c2C(c2ccc(C)o2)C(C#N)=C(N)O3)cc1 (configuration not stated)	-46.1	0.113	78.7*	-19.9	120.5*	3.9
